Experimental data from ChEMBL document CHEMBL1137689, “Amines and oximes derived from deoxybenzoins as Helicobacter pylori urease inhibitors” (Eur J Med Chem, 2009).
pIC50: −log10 of the molar value. Active and inactive are the calls of the source. No cut-off for these calls is given here.

Biological target: Urease subunit alpha/Urease subunit beta (Helicobacter pylori (strain ATCC 700392 / 26695) (Campylobacterpylori)) (UniProt P69996+P14916)
Assay: Inhibition of Helicobacter pylori ATCC 43504 urease assessed as ammonia production at 400 ug/mL by indophenol method
Outline: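 Crude urease prepared from H. pylori ATCC 43504 grown 24 h at 37 °C in brucella broth with 10% heat-inactivated horse serum, microaerobic (5% O2, 10% CO2, 85% N2). Cells washed in PBS pH 7.4, stored -80 °C; urease in equal-volume glycerol kept at 4 °C. Enzyme (4U) preincubated with compound 3 h at room temperature; ammonia production read by indophenol method; percent inhibition.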

Chain of Urease subunit alpha/Urease subunit beta (Helicobacter pylori (strain ATCC 700392 / 26695) (Campylobacterpylori)) (P14916 whole entry, looked up): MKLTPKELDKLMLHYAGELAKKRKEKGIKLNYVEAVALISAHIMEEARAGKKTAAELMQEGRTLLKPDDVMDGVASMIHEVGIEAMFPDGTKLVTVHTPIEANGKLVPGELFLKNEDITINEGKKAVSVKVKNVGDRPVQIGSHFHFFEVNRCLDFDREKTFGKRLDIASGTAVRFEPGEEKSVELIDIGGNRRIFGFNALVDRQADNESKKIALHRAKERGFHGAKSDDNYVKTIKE
Chain of Urease subunit alpha/Urease subunit beta (Helicobacter pylori (strain ATCC 700392 / 26695) (Campylobacterpylori)) (P69996 whole entry, looked up): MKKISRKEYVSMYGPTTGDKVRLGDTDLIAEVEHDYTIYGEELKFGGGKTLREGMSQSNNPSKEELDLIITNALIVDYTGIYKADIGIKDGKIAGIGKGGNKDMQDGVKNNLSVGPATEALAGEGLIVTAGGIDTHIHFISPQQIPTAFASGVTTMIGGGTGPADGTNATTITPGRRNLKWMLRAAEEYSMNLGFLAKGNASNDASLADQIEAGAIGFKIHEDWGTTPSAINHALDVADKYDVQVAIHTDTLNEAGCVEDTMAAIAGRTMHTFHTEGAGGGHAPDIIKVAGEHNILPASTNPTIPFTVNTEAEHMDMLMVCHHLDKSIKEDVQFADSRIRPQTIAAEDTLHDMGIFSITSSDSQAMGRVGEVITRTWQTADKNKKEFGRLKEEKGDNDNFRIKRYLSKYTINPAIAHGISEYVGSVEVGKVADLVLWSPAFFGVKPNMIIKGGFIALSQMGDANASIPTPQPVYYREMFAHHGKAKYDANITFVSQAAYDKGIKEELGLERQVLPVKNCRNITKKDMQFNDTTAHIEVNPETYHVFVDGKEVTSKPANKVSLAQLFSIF

Row | SMILES | inhibition
1 | COc1c(O)cc(O)c(/C(Cc2ccc(O)cc2)=N/O)c1O | 38%
2 | COc1ccc(C/C(=N/O)c2ccc(OC)c(OC)c2OC)cc1 | inactive
3 | O/N=C(\Cc1ccc(F)cc1)c1ccc(O)c(O)c1O | 55%
4 | NC(Cc1ccc(F)cc1)c1ccc(O)c(O)c1O (stereo unspecified) | 80%
5 | COc1ccc(C/C(=N\O)c2ccc(O)cc2O)cc1 | 36%
6 | COc1cc(O)c(/C(Cc2ccc(OO)cc2)=N/O)c(OC)c1 | 15%
7 | O/N=C(\Cc1ccc(O)cc1)c1ccc(O)c(O)c1 | 62%
8 | NC(Cc1ccc(F)cc1)c1ccc(O)cc1O (stereo unspecified) | 48%
9 | O/N=C(/Cc1ccc(F)cc1)c1ccc(O)cc1O | 23%
10 | O=C(Cc1ccc(O)cc1)c1c(O)cc(O)cc1O | inactive
11 | NC(Cc1ccc(O)cc1)c1ccc(O)c(O)c1O (stereo unspecified) | 97.3%
12 | NC(Cc1ccc([N+](=O)[O-])cc1)c1ccc(O)cc1O (stereo unspecified) | inactive
13 | O=C(Cc1ccc(F)cc1)c1ccc(O)c(O)c1O | 44%
14 | COc1cc(O)c(C(=O)Cc2ccc(OO)cc2)c(OC)c1 | inactive
15 | COc1ccc(CC(N)c2ccc(O)cc2O)cc1 (stereo unspecified) | 73%
16 | COc1ccc(CC(=N)c2ccc(OC)c(OC)c2OC)cc1 | 11%
17 | COc1cc(O)c(C(N)Cc2ccc(OO)cc2)c(OC)c1 (stereo unspecified) | inactive
18 | COc1ccc(CC(=O)c2ccc(OC)c(OC)c2OC)cc1 | inactive
19 | O/N=C(\Cc1ccc(O)cc1)c1c(O)cc(O)cc1O | 13%
20 | O=[N+]([O-])c1ccc(C/C(=N/O)c2ccc(O)cc2O)cc1 | inactive
21 | O/N=C(/Cc1ccc(O)cc1)c1ccc(O)c(O)c1O | 73%
22 | NC(Cc1ccc(O)cc1)c1c(O)cc(O)cc1O (stereo unspecified) | 28%
23 | O=C(Cc1ccc(F)cc1)c1ccc(O)cc1O | 16%
24 | O=C(Cc1ccc([N+](=O)[O-])cc1)c1ccc(O)cc1O | inactive

Biological target: Urease subunit alpha/Urease subunit beta (Helicobacter pylori (strain ATCC 700392 / 26695) (Campylobacterpylori), UniProt P69996)
Sequence (P69996 whole entry): as the sequence (P69996 whole entry, looked up) above
Sequence (P14916 whole entry, further chain): as the sequence (P14916 whole entry, looked up) above
Assay: Inhibition of Helicobacter pylori ATCC 43504 urease assessed as ammonia production by indophenol method
Outline: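 Crude urease from H. pylori cells, grown 24 h at 37 °C microaerobically (5% O2, 10% CO2, 85% N2) in brucella broth with 10% heat-inactivated horse serum. Cells were washed in PBS pH 7.4 and stored at -80 °C; the extract was kept 1:1 in glycerol at 4 °C. Enzyme (4U) was preincubated with compound 3 h at room temperature. Percent inhibition was screened at 400 µg/mL; IC50 also determined.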

Row | SMILES | pIC50
25 | CC(=O)NO [ACETOHYDROXAMIC ACID] | 4.96
26 | NC(Cc1ccc(O)cc1)c1ccc(O)c(O)c1O (stereo unspecified) | 4.33
